Experimental data published in ChEMBL document CHEMBL3797056, “An evaluation of Minor Groove Binders as anti-Trypanosoma brucei brucei therapeutics” (Eur J Med Chem, 2016).
The source made the active and inactive calls. The calls are words filed in the database; no cut-off is given here.

Legend:
HEK293 = test: Cytotoxicity against HEK293 cells assessed as growth inhibition after 72 hrs by alamar blue viability assay; assay type: cell-based; settings: Homo sapiens, HEK293, 72 h
In short: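 HEK 293 cells kept in DMEM + 10% FBS at 37 °C, 5% CO2, harvested at 80% confluence, 2000 cells/well, equilibrated overnight. Serial compound dilutions for 72 h; puromycin positive control, 0.4% DMSO negative. […] Two experiments, duplicate points.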

[1] = Selectivity index, ratio of IC50 for HEK293 cells to IC50 for Trypanosoma brucei brucei Lister 427 bloodstream forms; assay type: toxicity, cell-based; settings: human, read-out: Ratio IC50
[2] = tested on: Trypanosoma brucei brucei; test: Antitrypanosomal activity against Trypanosoma brucei brucei Lister 427 bloodstream forms incubated for 48 hrs by alamar blue assay; assay type: functional, organism-based; settings: Lister 427, 48 h
[3] = Drug uptake in Trypanosoma brucei brucei Lister 427 bloodstream forms nucleus at 50 uM after 2 hrs by FITC/DsRed staining based fluorescence microscopic analysis; assay type: ADME
In short: (§1)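 Parasites at 1 × 10^7 cells/mL exposed to 50 μM compound for 2 h at 37 °C, humidified 5% CO2. Washed in PBS, mixed 1:1 with 2% w/v low-melting agarose and spread under a coverslip for fluorescence microscopy.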

[4] = tested on: Trypanosoma brucei brucei; test: Binding affinity to kinetoplast DNA in Trypanosoma brucei brucei Lister 427 bloodstream forms at 50 uM after 2 hrs by FITC/DsRed staining based fluorescence microscopic analysis; in short: as §1

Structure (SMILES)	IC50 (HEK293)	selectivity ratio [1]	further results
Cn1cc(NC(=O)c2cc(NC(=O)c3ccc(/C=C/c4ccc5nsnc5c4)cc3)cn2C)cc1C(=O)NCCN1CCOCC1	> 20 µM	> 2740	–
CC(C)CCc1sc(NC(=O)c2cc(NC(=O)c3ccc(/C=C/c4ccc5ccccc5c4)cc3)cn2C)nc1C(=O)NCCN1CCOCC1	> 20 µM	> 500	–
COc1cccc(C(=N)Nc2cc(C(=O)Nc3cc(C(=O)Nc4nc(C(=O)NCCN5CCOCC5)c(C(C)C)s4)n(C)c3)n(C)c2)c1	–	–	IC50 [2]: > 75 µM
CN(C)c1ccc(/C=C/c2ccc(C(=O)Nc3cc(C(=O)Nc4cc(C(=O)NCCN5CCOCC5)n(C)c4)n(C)c3)cn2)cc1	–	–	Drug uptake [3]: Active; Activity [4]: Active
Cn1cc(NC(=O)c2cc(NC(=O)c3cc(NC(=O)c4cc5ccccc5cn4)cn3C)cn2C)cc1C(=O)NCCCN1CCOCC1	> 20 µM	> 2940	–
CC(C)CCc1sc(NC(=O)c2cc(NC(=O)c3cc(/C=C/c4ccc([N+](=O)[O-])cc4)cn3C)cn2C)nc1C(=O)NCCN1CCOCC1	–	> 1850	–
Cn1cc(NC(=O)c2cc(NC(=O)c3ccc(/C=C/c4ccc5nonc5c4)cc3)cn2C)cc1C(=O)NCCN1CCOCC1	> 20 µM	> 1050	–
Cn1cc(NC(=O)c2cc(NC(=O)c3cc(NC=O)cn3C)cn2C)cc1C(=O)NCCN1CCOCC1	–	–	IC50 [2]: 48 µM
